# According to ChEMBL document CHEMBL2346664, “Synthesis, characterization and in vitro anticancer evaluation of novel 1,2,4-triazolin-3-one derivatives” (2013):
# Legend:
# Type in all cases: functional
# [1] = system: IGROV-1; test: Growth inhibition of human IGROV1 cells assessed as cell growth at 10 '-7 M after 48 hrs by sulforhodamine B assay; details: IGROV-1, 48 h, read-out: Activity
# [2] = system: RXF 393; test: Growth inhibition of human RXF393 cells after 48 hrs by sulforhodamine B assay; details: RXF 393, 48 h
# [3] = system: SK-OV-3; test: Growth inhibition of human SKOV3 cells assessed as cell growth at 10 '-6 M after 48 hrs by sulforhodamine B assay; details: SK-OV-3, 48 h, read-out: Activity
# [4] = system: HT-29; test: Growth inhibition of human HT-29 cells assessed as cell growth at 10 '-4 M after 48 hrs by sulforhodamine B assay; details: HT-29, 48 h, read-out: Activity
# [5] = system: OVCAR-5; test: Growth inhibition of human OVCAR5 cells assessed as cell growth at 10 '-7 M after 48 hrs by sulforhodamine B assay; details: OVCAR-5, 48 h, read-out: Activity
# [6] = system: HCT-116; test: Growth inhibition of human HCT116 cells assessed as growth inhibition at 10 uM after 48 hrs by sulforhodamine B assay; details: HCT-116, 48 h, read-out: GI
# [7] = system: MDA-MB-468; test: Growth inhibition of human MDA-MB-468 cells after 48 hrs by sulforhodamine B assay; details: MDA-MB-468, 48 h
# In short: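 NCI 60-cell-line five-dose screen. Cells were plated at 5,000–40,000/well by doubling time and grown 24 h at 37 °C, 5% CO2. Time-zero plates were TCA-fixed. Drug from DMSO stock was tested at 0.01, 0.1, 1, 10 and 100 µM final for 48 h continuous exposure. Read-out was SRB at 515 nm. GI50 is the concentration giving 50% reduction in net protein increase versus untreated control.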
# [8] = system: UO-31; test: Growth inhibition of human UO31 cells assessed as cell growth at 10 '-7 M after 48 hrs by sulforhodamine B assay; details: UO-31, 48 h, read-out: Activity
# [9] = system: UACC-257; test: Growth inhibition of human UACC257 cells after 48 hrs by sulforhodamine B assay; details: UACC-257, 48 h
# In short: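 NCI 60-cell-line five-dose screen over 0.01, 0.1, 1, 10 and 100 µM, with 48 h continuous exposure at 37 °C and 5% CO2 after 24 h pre-incubation (5,000–40,000 cells/well). Cells were TCA-fixed (10% final for adherent, 16% for suspension), stained with SRB and read at 515 nm. GI50 was solved from [(Ti−Tz)/(C−Tz)]×100 = 50 against time-zero plates.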
# [10] = system: SK-OV-3; test: Growth inhibition of human SKOV3 cells assessed as cell growth at 10 '-5 M after 48 hrs by sulforhodamine B assay; details: SK-OV-3, 48 h, read-out: Activity
# [11] = system: LOX IMVI; test: Growth inhibition of human LOXIMVI cells assessed as cell growth at 10 '-8 M after 48 hrs by sulforhodamine B assay; details: read-out: Activity
# [12] = system: MDA-MB-435; test: Growth inhibition of human MDA-MB-435 cells assessed as cell growth at 10 '-7 M after 48 hrs by sulforhodamine B assay; details: MDA-MB-435, 48 h, read-out: Activity
# [13] = system: CAKI-1; test: Growth inhibition of human CAKI-1 cells after 48 hrs by sulforhodamine B assay; details: CAKI-1, 48 h
# In short: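 NCI 60-cell-line five-dose screen at 0.01, 0.1, 1, 10 and 100 µM final. Cells were plated at 5,000–40,000/well and grown 24 h at 37 °C, 5% CO2, then exposed to drug continuously for 48 h. Adherent cells were fixed with cold TCA (10% final) and stained with SRB; absorbance read at 515 nm. GI50 is the concentration where [(Ti-Tz)/(C-Tz)]×100 = 50, with Tz plates fixed at drug addition.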
# [14] = system: MCF7; test: Growth inhibition of human MCF7 cells assessed as cell growth at 10 '-5 M after 48 hrs by sulforhodamine B assay; details: MCF7, 48 h, read-out: Activity
# [15] = system: NCI-H522; test: Growth inhibition of human NCI-H522 cells assessed as cell growth at 10 '-6 M after 48 hrs by sulforhodamine B assay; details: NCI-H522, 48 h, read-out: Activity
# [16] = system: SF-268; test: Growth inhibition of human SF268 cells after 48 hrs by sulforhodamine B assay; details: SF-268, 48 h
# [17] = system: SW-620; test: Growth inhibition of human SW620 cells assessed as cell growth at 10 '-5 M after 48 hrs by sulforhodamine B assay; details: SW-620, 48 h, read-out: Activity
# [18] = system: SNB-19; test: Growth inhibition of human SNB19 cells after 48 hrs by sulforhodamine B assay; details: SNB-19, 48 h
# [19] = system: SN12C; test: Growth inhibition of human SN12C cells assessed as cell growth at 10 '-4 M after 48 hrs by sulforhodamine B assay; details: read-out: Activity
# [20] = Growth inhibition of human EKVX cells assessed as cell growth at 10 '-6 M after 48 hrs by sulforhodamine B assay; details: read-out: Activity
# [21] = system: T47D; test: Growth inhibition of human T47D cells assessed as cell growth at 10 '-7 M after 48 hrs by sulforhodamine B assay; details: read-out: Activity
# [22] = system: A498; test: Growth inhibition of human A498 cells assessed as cell growth at 10 '-6 M after 48 hrs by sulforhodamine B assay; details: A498, 48 h, read-out: Activity
# In short: (§1)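 Percent growth at each of the five concentrations of the 48 h continuous-exposure NCI SRB screen. Drug stocks were in DMSO at 400× the top final concentration and diluted in medium with gentamicin. Growth was calculated as [(Ti-Tz)/(C-Tz)]×100 when Ti ≥ Tz, or [(Ti-Tz)/Tz]×100 when Ti < Tz. Tz plates were fixed at drug addition; untreated wells served as control. Absorbance was read at 515 nm.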
# [23] = system: SF-539; test: Growth inhibition of human SF539 cells assessed as cell growth at 10 '-5 M after 48 hrs by sulforhodamine B assay; details: SF-539, 48 h, read-out: Activity
# [24] = system: OVCAR-4; test: Growth inhibition of human OVCAR4 cells assessed as cell growth at 10 '-8 M after 48 hrs by sulforhodamine B assay; details: OVCAR-4, 48 h, read-out: Activity
# [25] = system: T47D; test: Growth inhibition of human T47D cells assessed as cell growth at 10 '-8 M after 48 hrs by sulforhodamine B assay; details: read-out: Activity
# [26] = system: DU-145; test: Growth inhibition of human DU145 cells assessed as cell growth at 10 '-8 M after 48 hrs by sulforhodamine B assay; details: DU-145, 48 h, read-out: Activity
# [27] = system: A498; test: Growth inhibition of human A498 cells assessed as cell growth at 10 '-7 M after 48 hrs by sulforhodamine B assay; details: A498, 48 h, read-out: Activity; in short: as §1
# [28] = Growth inhibition of human EKVX cells assessed as growth inhibition at 10 uM after 48 hrs by sulforhodamine B assay; details: read-out: GI
# [29] = read-out: LD50 (the source's name)
structure (smiles),measurement,setting,value
Cc1cc(=O)oc2cc(OCCn3c(C)nn(-c4ccc(Cl)cc4)c3=O)ccc12,growth at 0.1 µM,[1],112%
same,GI50,[2],2760 nM
same,TGI,[2],3000 nM
same,CC50,[2]; [29],> 1000 nM
same,growth at 1 µM,[3],88%
same,growth at 100 µM,[4],9%
same,growth at 0.1 µM,[5],102%
same,inhibition of growth at 10 µM,[6],84.9%
same,GI50,[7],2690 nM
same,TGI,[7],5760 nM
same,CC50,[7]; [29],> 1000 nM
same,growth at 0.1 µM,[8],83%
same,TGI,[9],> 1000 nM
same,CC50,[9]; [29],> 1000 nM
same,growth at 10 µM,[10],16%
same,growth at 0.01 µM,[11],96%
same,growth at 0.1 µM,[12],94%
same,GI50,[13],1000 nM
same,TGI,[13],> 1000 nM
same,CC50,[13]; [29],> 1000 nM
same,growth at 10 µM,[14],14%
same,growth at 1 µM,[15],87%
same,GI50,[16],1360 nM
same,TGI,[16],> 1000 nM
same,CC50,[16]; [29],> 1000 nM
same,growth at 10 µM,[17],16%
same,GI50,[18],5370 nM
same,TGI,[18],> 1000 nM
same,CC50,[18]; [29],> 1000 nM
same,growth at 100 µM,[19],37%
same,growth at 1 µM,[20],88%
same,growth at 0.1 µM,[21],99%
same,growth at 1 µM,[22],52%
same,growth at 10 µM,[23],25%
same,growth at 0.01 µM,[24],100%
same,growth at 0.01 µM,[25],98%
same,growth at 0.01 µM,[26],111%
same,growth at 0.1 µM,[27],76%
same,inhibition of growth at 10 µM,[28],41.3%
